Laboratory results taken from article PMC11022046 (iScience, 2024).
Where a name gives a salt, the structure may show the parent alone.

How the values were obtained:
[1] = system: H1299 lung cancer cells; assay: SRB proliferation assay; assay type: cell-based; details: Homo sapiens, NCI-H1299, 72 h, read-out: SRB IC50
In short: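 H1299 cells (RPMI/10% FBS) seeded the day before, then given serial half dilutions from 20 μM down to 0.078 μM for 72 h. Fixed in cold 10% TCA for 1 h and stained 15 min with 0.4% SRB. Washed with water and 1% acetic acid, dye dissolved in 10 mM Tris pH 10.5, OD read at 560 nm. Normalized to DMSO; IC₅₀ with 95% CI by nonlinear regression. Three biological × three technical replicates.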

[2] = Caco-2 permeability assay; assay type: in vitro ADME; details: human
In short: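 Caco-2 monolayers grown to confluence on transwells, with integrity checked by TEER. Test compound (5 μM) added to the apical or the basolateral side to give transport direction. After 2 h, donor and receiver samples quantified by LC-MS/MS. Lucifer Yellow used to check leakage. Propranolol (high absorption) and digoxin (high efflux) served as controls.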

[3] = system: H1299 cells; assay: Extracellular lactate assay; assay type: cell-based, human; details: H1299, 1 and 2 μM, 48 h
In short: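 H1299 seeded at 3.75 × 10⁴ or 7.5 × 10⁴ cells/well, then treated 48 h with 1 or 2 μM or with DMSO. Medium passed through a 3K cutoff filter at 14,000 × g, 15 min, 4°C. Lactate measured with a WST-based kit on medium diluted 1:20, in triplicate, against a standard curve. Values normalized to cell count and DMSO; three biological replicates.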

[4] = system: H1299 lung cancer cells; assay: WST-8 proliferation assay; assay type: cell-based; details: Homo sapiens, NCI-H1299, 72 h, read-out: WST IC50
In short: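 H1299 cells (RPMI/10% FBS) seeded the day before, then given serial half dilutions from 20 μM down to 0.078 μM for 72 h. WST-8 reagent added to the medium at 1:10, 2 h at 37°C, OD read at 450 nm; both adherent and non-adherent cells counted. Normalized to DMSO; IC₅₀ with 95% CI by nonlinear regression. Three biological × three technical replicates.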

[5] = system: H1299 cells; assay: Mitochondrial structure by electron microscopy; assay type: cell-based, human; details: H1299, 48 h, 1 or 2 μM
In short: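 H1299 cells (1.75 × 10⁵ per 10 cm plate) exposed 48 h to 1 or 2 μM or to DMSO, then scraped and pelleted. Pellets fixed 4 h at room temperature in 2.0% paraformaldehyde/2.5% glutaraldehyde in 0.1 M cacodylate, pH 7.2. Post-fixed in 1.0% osmium tetroxide for 1 h; en bloc 2% aqueous uranyl acetate, 20 min, 60°C. Three biological replicates.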

[6] = system: H1299 cells; assay: 3D spheroid invasion assay; assay type: cell-based, human; details: H1299 spheroids in basement membrane matrix, 2 μM, 48 h
In short: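 H1299 spheroids formed over 3 days from 3 × 10³ cells/well in low-attachment wells. Embedded in Matrigel containing 0.5, 1 or 2 μM compound, with compound also in the medium, and incubated 48 h. Imaged at Day 0 and Day 2 with a 4× objective; perimeter outlined. Invasion area = Day 2 area minus Day 0 area. At least four spheroids per treatment in each of three biological replicates.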

[7] = In vivo pharmacokinetics, single IP dose; design: species or system BALB/c mice
In short: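 Female BALB/c mice (8–14 weeks) given 5 mg/kg by single IP injection in 1% DMSO/99% water. Plasma sampled at 0.25, 0.5, 1, 2, 4, 6, 8 and 24 h. Compound quantified by LC-MS/MS with calibration standards and QC samples. Terminal elimination half-life and maximum concentration derived; n = 3 mice per treatment.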

[8] = system: H1299 cells; assay: TMRM flow cytometry with oligomycin; assay type: cell-based, human; details: H1299, 1 μM, 48 h, + 1 μM oligomycin, mean of three replicates
In short: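 H1299 cells (1.75 × 10⁵ per 10 cm plate) exposed 48 h to 1 μM or to DMSO. Attached and floating cells pooled and stained with 2 nM TMRM in phenol-red-free RPMI with 2% dialyzed FBS for 30 min at 37°C. Oligomycin (1 μM) added during the TMRM incubation, then flow cytometry. Three biological replicates.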

[9] = female, BALB/c, mouse, plasma, ip, 5 mg/kg

## CCCCC(CC)CNC(=N)NC(=N)NCCCCCCNC(=N)NC(=N)NCC(CC)CCCC (stereo not shown) [Alexidine, Alexidine dihydrochloride]
[1]
  IC50: 1 µM
[2]
  efflux ratio at 2 h, 5 μM: > 5.37
[3]
  effect on extracellular lactate: increased lactate concentration
[4]
  IC50: 2.5 µM
[5]
  effect on mitochondrial structure: disrupted mitochondrial structure
[6]
  invasive area, % of the control: 36.8%
[7]; [9]
  Cmax: 268 ng/mL
  half-life: 9.5 h
[7]; mice, IP
  tolerability in mice: tolerated in mice
[8]
  percentage of cells unable to hyperpolarize with oligomycin (TMRM-low population): 18.1%
